Columns and labels:
Plasmodium berghei [1] = assay: Antimalarial activity in Plasmodium berghei infected mice (Mus musculus) after subcutaneous 160 mg/kg dose; type: functional
Summary of the method: (§1)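 Normal drug-sensitive P. berghei strain in mice. Compound dissolved or suspended in sesame or peanut oil, given parenterally as a single subcutaneous dose 72 h postinfection.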

Plasmodium berghei [2] = assay: (§2) Antimalarial activity in Plasmodium berghei infected mice (Mus musculus) after 20 mg/kg subcutaneous dose; type: functional; summary of the method: as §1
Plasmodium berghei [3] = assay: Antimalarial activity in Plasmodium berghei infected mice (Mus musculus) after subcutaneous 320 mg/kg dose; type: functional; summary of the method: as §1
Plasmodium berghei [4] = assay: (§3) Antimalarial activity in Plasmodium berghei infected mice (Mus musculus) after 40 mg/kg subcutaneous dose; type: functional; summary of the method: as §1
Plasmodium berghei [5] = assay: Antimalarial activity in Plasmodium berghei infected mice (Mus musculus) after subcutaneous 640 mg/kg dose; type: functional; summary of the method: as §1
Plasmodium berghei [6] = assay: (§4) Antimalarial activity in Plasmodium berghei infected mice (Mus musculus) after 80 mg/kg subcutaneous dose; type: functional; summary of the method: as §1
Plasmodium berghei [7] = assay: as §2; type: functional; remark: listed apart in the source
Summary of the method: (§5)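 […] in mice infected with a normal drug-sensitive P. berghei strain. Compound dissolved or suspended in sesame or peanut oil, given as a single subcutaneous dose 72 h postinfection.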

Plasmodium berghei [8] = assay: as §3; type: functional; summary of the method: as §5; remark: listed apart in the source
Plasmodium berghei [9] = assay: Antimalarial activity was measured against mice (Mus musculus) infected with Plasmodium berghei by subcutaneous administration of 320 mg/kg dose; type: organism-based; design: dose 320 mg/kg, route subcutaneous; conditions: in vivo, sc; summary of the method: as §5
Plasmodium berghei [10] = assay: Antimalarial activity was measured against mice (Mus musculus) infected with Plasmodium berghei by subcutaneous administration of 640 mg/kg dose; type: organism-based; design: dose 640 mg/kg, route subcutaneous; conditions: in vivo, sc; summary of the method: as §5
Plasmodium berghei [11] = assay: Antimalarial activity in Plasmodium berghei infected mice (Mus musculus) after 160 mg/kg subcutaneous dose; type: functional; summary of the method: as §5
Plasmodium berghei [12] = assay: Antimalarial activity in Plasmodium berghei infected mice (Mus musculus) after 320 mg/kg subcutaneous dose; type: functional; summary of the method: as §5
Plasmodium berghei [13] = assay: as §4; type: functional; summary of the method: as §5; remark: listed apart in the source
Plasmodium berghei [14] = assay: Antimalarial activity Plasmodium berghei infected mice (Mus musculus) after 640 mg/kg subcutaneous dose; type: functional; summary of the method: as §5
Plasmodium berghei [15] = assay: Antimalarial activity was measured against mice (Mus musculus) infected with Plasmodium berghei by subcutaneous administration of 160 mg/kg dose; type: organism-based; design: dose 160 mg/kg, route subcutaneous; conditions: in vivo, sc; summary of the method: as §5

SMILES	No. of cured mice (Plasmodium berghei [1])	No. of cured mice (Plasmodium berghei [2])	No. of cured mice (Plasmodium berghei [3])	No. of cured mice (Plasmodium berghei [4])	No. of cured mice (Plasmodium berghei [5])	No. of cured mice (Plasmodium berghei [6])	Delta mean survival time (Plasmodium berghei [7])	Delta mean survival time (Plasmodium berghei [8])	No. of toxic deaths (Plasmodium berghei [9])	No. of toxic deaths (Plasmodium berghei [10])	Delta mean survival time (Plasmodium berghei [11])	Delta mean survival time (Plasmodium berghei [12])	Delta mean survival time (Plasmodium berghei [13])	Delta mean survival time (Plasmodium berghei [14])	No. of toxic deaths (Plasmodium berghei [15])	No. of cured mice (Plasmodium berghei [1]; 160 mg/kg)	No. of cured mice (Plasmodium berghei [2]; 20 mg/kg)	Delta mean survival time (Plasmodium berghei [7]; 20 mg/kg)	Delta mean survival time (Plasmodium berghei [12]; 320 mg/kg)	Delta mean survival time (Plasmodium berghei [14]; 640 mg/kg)
CCN(CC)CC(C)(C)C/N=C1\CC(c2ccc(Cl)cc2Cl)Cc2nc3ccc(Cl)cc3c(O)c21 (stereo unspecified)	5	3	5	4	5	5	12.7	13.7												
O=c1c2c(n(O)c3ccc(Cl)cc13)CC(c1ccc(C(F)(F)F)cc1)C/C2=N\CCCNCCO (stereo unspecified)	5		4	3	1	5	6.4	10.7	1	4										
CCN(CC)CCCCCCC/N=C1\CC(c2ccc(Cl)cc2Cl)Cc2nc3ccc(Cl)cc3c(O)c21 (stereo unspecified)	4	4	4	4	5	5	6.7	9.7			0.7	3.7								
CCN(CC)CCCC(C)/N=C1\CC(c2ccc(Cl)cc2Cl)Cc2nc3ccc(Cl)cc3c(O)c21 (stereo unspecified)	5	3	5	4	5	5	10.2	13.7												
O=c1c2c(n(O)c3ccc(Cl)cc13)CC(c1ccc(C(F)(F)F)cc1)C/C2=N\CCCN(CCO)CCO (stereo unspecified)	5	2	5	4	5	1	12	14.8					9.5							
CC1/C(=N\CCCN(C)C)c2c(n(O)c3ccc(Cl)cc3c2=O)CC1c1ccc(Cl)cc1Cl (stereo unspecified)	5	1	4	5	1	4	11.1					2.8	16.8	1.8						
O=c1c2c(n(O)c3ccc(Cl)cc13)CC(c1cccc(C(F)(F)F)c1)C/C2=N\CCCCCCN1CCCCC1 (stereo unspecified)	2							4	5	5			6.4		3					
O=C1CC(c2ccc(C(F)(F)F)cc2)Cc2nc3ccc(Cl)cc3c(O)c21 (stereo unspecified)	5	1	5	2	5	4	8.9	9.9					9.4							
O=c1c2c(n(O)c3ccc(Cl)cc13)CC(c1ccc(C(F)(F)F)cc1)C/C2=N\CCCN1CCCC1 (stereo unspecified)	5	1	3	2	1	5	11	10.8	1	4										
CCc1ccc2nc3c(c(O)c2c1)/C(=N/CCCN(C)C)CC(c1ccc(C(F)(F)F)cc1)C3 (stereo unspecified)								0.6		4	1.9			1.4	1					
CN(C)CCC/N=C1\CC(c2ccc(C(F)(F)F)cc2)Cc2nc3ccc([N+](=O)[O-])cc3c(O)c21 (stereo unspecified)	4		3		1	1	2.2	5.4	2	4	11.6		8.9							
O=C1CC(c2ccc(Cl)cc2Cl)Cc2nc3ccc(Cl)cc3c(O)c21 (stereo unspecified)	4	2	5	3	5	4	10.3	18.1			17.8		15.8							
CCN(CC)CC/N=C1\CC(c2ccc(Cl)c(Cl)c2)Cc2c1c(=O)c1cc(Cl)ccc1n2O (stereo unspecified)	5	1	5	3	5	3	10.5	8.8					12.7							
CCN(CC)CC/N=C1\CC(c2ccc(Cl)c(Cl)c2)Cc2nc3ccc(Cl)cc3c(O)c21 (stereo unspecified)	5	2	3	4	5	4	9.3	8				20	8							
CCN(CC)CC(C)(C)C/N=C1\CC(c2ccc(C(F)(F)F)cc2)Cc2c1c(=O)c1cc(Cl)ccc1n2O (stereo unspecified)	5	3	5	3	3	4	13	11.2		2			12.5							
O=C(O)c1ccc(C2CC(=O)c3c(n(O)c4ccc(Cl)cc4c3=O)C2)cc1 (stereo unspecified)								-0.1		4	-0.1			0.9	1					
CN(C)CCC/N=C1\CC(c2ccc(Cl)cc2Cl)Cc2c1c(=O)c1cc(Cl)ccc1n2O (stereo unspecified)	5	4		5	4		10.6			1										
CN(C)CCC/N=C1\CC(c2ccc(C(F)(F)F)cc2)Cc2nc3ccc(F)cc3c(O)c21 (stereo unspecified)	1			4				14.9		5					4					
CCCCNC(CC)C/N=C1\CC(c2ccc(C(F)(F)F)cc2)Cc2c1c(=O)c1cc(Cl)ccc1n2O (stereo unspecified)	5	2	5	2	4	4	6	7.7		1										
CCN(CC)CCCC/N=C1\CC(c2ccc(C(F)(F)F)cc2)Cc2c1c(=O)c1cc(Cl)ccc1n2O (stereo unspecified)	5	2	4	4		5	14	10.5		4										
CC1/C(=N\CCCN(C)C)c2c(nc3ccc(Cl)cc3c2O)CC1c1ccc(Cl)cc1Cl (stereo unspecified)	5	3	4	4	3	5	0.1	19.9				3.9		2.9						
CCN(CC)CC(C)(C)C/N=C1\CC(c2ccc(C(F)(F)F)cc2)Cc2nc3ccc(Cl)cc3c(O)c21 (stereo unspecified)	5	2	4	2	4	4	8.6	10.3				49.6	13.6	1.3						
CC1/C(=N\CCCN(C)C)c2c(nc3ccc(Cl)cc3c2O)CC1c1ccc(C(F)(F)F)cc1 (stereo in doubt; cis)				5		5				1	3					4	4	10.7	3.1	2.3
CC1/C(=N\CCCN(C)C)c2c(nc3ccc(Cl)cc3c2O)CC1c1ccc(C(F)(F)F)cc1 (stereo in doubt; trans)			4		1											5	1	11	3.7	2.7
O=C1CC(c2ccc(C(F)(F)F)cc2)Cc2c1c(=O)c1cc(Cl)ccc1n2O (stereo unspecified) [FLOXACRINE]	5	4	5	5	3	5	8.9							3.4						

Reference: ChEMBL document CHEMBL1126276, “Synthesis and antimalarial properties of 1-imino derivatives of 7-chloro-3-substituted-3,4-dihydro-1,9(2H,10H)-acridinediones and related structures” (J Med Chem, 1992)
